Test results taken from ChEMBL document CHEMBL5316332 (J Med Chem, 2023).
Active and inactive are the calls of the source. The calls are words filed in the database; no cut-off is given here.

Key:
[1] = target: T1, Bone morphogenetic protein receptor type-2 (Homo sapiens, UniProt Q13873); experiment: (§1) Inhibition of recombinant C-terminal 6His-tagged human BMPR2 (188 to 517 residues) expressed in Escherichia coli Rosetta assessed as apparent inhibition constant using ATP as substrate incubated for 30 mins by Morrison plot analysis; conditions: read-out: Ki(app)
T1 sequence (Q13873 whole entry): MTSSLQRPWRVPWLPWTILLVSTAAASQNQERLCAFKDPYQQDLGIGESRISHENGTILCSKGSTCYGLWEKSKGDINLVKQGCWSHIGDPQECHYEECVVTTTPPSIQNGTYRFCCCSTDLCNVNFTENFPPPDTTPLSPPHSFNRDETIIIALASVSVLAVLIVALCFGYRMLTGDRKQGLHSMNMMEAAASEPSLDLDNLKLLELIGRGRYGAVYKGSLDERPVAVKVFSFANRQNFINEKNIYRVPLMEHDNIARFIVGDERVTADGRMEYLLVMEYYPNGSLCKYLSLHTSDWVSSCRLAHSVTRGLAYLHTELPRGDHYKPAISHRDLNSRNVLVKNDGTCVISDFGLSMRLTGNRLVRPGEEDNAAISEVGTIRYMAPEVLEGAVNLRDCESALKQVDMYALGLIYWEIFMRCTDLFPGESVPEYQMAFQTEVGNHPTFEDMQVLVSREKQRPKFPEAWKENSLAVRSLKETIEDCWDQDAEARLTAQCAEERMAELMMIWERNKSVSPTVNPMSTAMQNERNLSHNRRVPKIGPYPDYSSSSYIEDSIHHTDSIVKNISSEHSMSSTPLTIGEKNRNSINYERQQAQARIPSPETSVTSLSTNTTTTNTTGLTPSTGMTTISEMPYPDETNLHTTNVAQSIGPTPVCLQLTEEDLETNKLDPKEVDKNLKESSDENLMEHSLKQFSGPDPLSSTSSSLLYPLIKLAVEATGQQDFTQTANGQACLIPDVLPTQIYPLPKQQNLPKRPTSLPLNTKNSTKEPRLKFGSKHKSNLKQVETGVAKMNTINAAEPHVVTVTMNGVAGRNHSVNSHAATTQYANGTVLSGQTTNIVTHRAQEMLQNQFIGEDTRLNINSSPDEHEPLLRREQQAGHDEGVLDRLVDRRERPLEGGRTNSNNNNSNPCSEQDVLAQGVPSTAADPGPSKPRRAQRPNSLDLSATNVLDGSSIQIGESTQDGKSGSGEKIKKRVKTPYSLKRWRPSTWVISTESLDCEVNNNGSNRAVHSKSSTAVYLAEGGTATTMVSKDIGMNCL
How it was run: (§2)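 Purified His-tagged BMPR2 kinase domain with no peptide substrate (intrinsic ATPase). 10 μM ATP, 0.02% Tween-20, kinase buffer, 50 μL, enzyme level optimized for initial-velocity conditions. 30 min at 30 °C. Leftover ATP read by Kinase-Glo luminescence, with no-kinase controls. Kiapp from a modified Morrison equation fitted to normalized fractional activity, assuming no specific inhibition mode.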

[2] = Metabolic stability in human liver microsomes assessed as half life at 2 uM and mesured upto 60 mins in presence of NADPH by UHPLC-MS analysis; format: ADME, Microsome; conditions: for t1/2: microsomes, 1 h, 2 µM
[3] = Metabolic stability in human liver microsomes assessed as intrinsic clearance per mg of protein at 2 uM and mesured upto 60 mins in presence of NADPH by UHPLC-MS analysis; format: ADME, Microsome; conditions: for microsomal intrinsic clearance: microsomes, 1 h, 2 µM
HUVEC [4] = experiment: Inhibition of BMP signalling pathway in BMP9-stimulated human HUVEC cells assessed as decrease in SMAD1 phosphorylation at 25 uM preincubated for 30 mins followed by BMP2 stimulation and measured after 15 mins by Western blot analysis; format: cell-based; conditions: time 45.0 min
How it was run: (§3)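 HUVECs, about 3 × 10^5 per well, starved overnight in Kaighn's F-12 with 0.5% FBS and 30 μg/mL endothelial cell growth supplement. Pretreated 30 min with inhibitor, then stimulated with 0.5 ng/mL BMP9. Lysed in M-PER with protease and phosphatase inhibitors. Western blot for pSMAD1/5, SMAD1 and SMAD5, quantified by densitometry.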

HUVEC [5] = experiment: Inhibition of BMP signalling pathway in BMP9-stimulated human HUVEC cells assessed as decrease in SMAD5 phosphorylation at 25 uM preincubated for 30 mins followed by BMP2 stimulation and measured after 15 mins by Western blot analysis; format: cell-based; conditions: time 45.0 min; how it was run: as §3
HEK293T [6] = experiment: Inhibition of BMP signalling pathway in BMP2-stimulated human HEK293T cells assessed as decrease in SMAD1 phosphorylation at 25 uM preincubated for 30 mins followed by BMP2 stimulation and measured after 15 mins by Western blot analysis; format: cell-based; conditions: time 45.0 min
How it was run: (§4)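 HEK293T cells, 3 × 10^5 per well, starved overnight in DMEM with 2 mM glycine and 2% heat-inactivated FBS. Pretreated 30 min with inhibitor, then 5 ng/mL BMP2 for 15 min. Lysed in M-PER with protease inhibitors. Western blot for pSMAD1/5, SMAD1, SMAD5 and GAPDH, quantified by densitometry.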

[7] = Metabolic stability in mouse liver microsomes assessed as intrinsic clearance per mg of protein at 2 uM and mesured upto 60 mins in presence of NADPH by UHPLC-MS analysis; format: ADME, Microsome; conditions: for microsomal intrinsic clearance: microsomes, 1 h, 2 µM
HEK293T [8] = experiment: Inhibition of BMP signalling pathway in BMP2-stimulated human HEK293T cells assessed as decrease in SMAD5 phosphorylation at 25 uM preincubated for 30 mins followed by BMP2 stimulation and measured after 15 mins by Western blot analysis; format: cell-based; conditions: time 45.0 min; how it was run: as §4
[9] = Metabolic stability in mouse liver microsomes assessed as half life at 2 uM and mesured upto 60 mins in presence of NADPH by UHPLC-MS analysis; format: ADME, Microsome; conditions: for t1/2: microsomes, 1 h, 2 µM
[10] = Inhibition of BMP signalling pathway in BMP2-stimulated human HEK293T cells expressing BRE and luciferase reporter assessed as inhibition of luciferase transactivation by measuring BRE-reporter activity preincubated for 30 mins followed by BMP2 stimulation and measured after 6 hrs by Bright-GLO mediated luciferase assay; format: cell-based; conditions: HEK-293T
How it was run: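 293T cells stably carrying a BMP-responsive-element luciferase reporter, 2 × 10^4 per well, attached overnight in phenol-red-free DMEM with 2 mM glycine and 2% heat-inactivated FBS. Pretreated 30 min with inhibitor, then 5 ng/mL BMP2 for 6 h. Bright-Glo luminescence read; IC50 by nonlinear regression.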

[11] = target: T2, Bone morphogenetic protein receptor type-2 (Homo sapiens) (UniProt Q13873); experiment: as §1; how it was run: as §2
T2 sequence (whole entry): T1 sequence (Q13873 whole entry)

TGF-beta receptor type-2 = TGF-beta receptor type-2 (Homo sapiens, UniProt P37173); experiment: Inhibition of TGFBR2 (unknown origin) by LanthaScreen TR-FRET assay
How it was run: (§5)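 Outsourced SelectScreen profiling using a LanthaScreen TR-FRET binding format, in which a tight-binding tracer is displaced from the kinase.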

[12] = target: Receptor-interacting serine/threonine-protein kinase 2 (Homo sapiens, UniProt O43353); experiment: Inhibition of RIPK2 (unknown origin) incubated for 30 mins in presence of [gamma33P]ATP by microplate reader analysis
Activin receptor type-2B = Activin receptor type-2B (Homo sapiens, UniProt Q13705); experiment: Inhibition of ACVR2B (unknown origin) by LanthaScreen TR-FRET assay; how it was run: as §5
Activin receptor type-2A = Activin receptor type-2A (Homo sapiens, UniProt P27037); experiment: Inhibition of ACVR2A (unknown origin) by LanthaScreen TR-FRET assay; how it was run: as §5
[13] = liver microsomes, read-out: CLH

Receptor-interacting serine/threonine-protein kinase 2, sequence (O43353 whole entry): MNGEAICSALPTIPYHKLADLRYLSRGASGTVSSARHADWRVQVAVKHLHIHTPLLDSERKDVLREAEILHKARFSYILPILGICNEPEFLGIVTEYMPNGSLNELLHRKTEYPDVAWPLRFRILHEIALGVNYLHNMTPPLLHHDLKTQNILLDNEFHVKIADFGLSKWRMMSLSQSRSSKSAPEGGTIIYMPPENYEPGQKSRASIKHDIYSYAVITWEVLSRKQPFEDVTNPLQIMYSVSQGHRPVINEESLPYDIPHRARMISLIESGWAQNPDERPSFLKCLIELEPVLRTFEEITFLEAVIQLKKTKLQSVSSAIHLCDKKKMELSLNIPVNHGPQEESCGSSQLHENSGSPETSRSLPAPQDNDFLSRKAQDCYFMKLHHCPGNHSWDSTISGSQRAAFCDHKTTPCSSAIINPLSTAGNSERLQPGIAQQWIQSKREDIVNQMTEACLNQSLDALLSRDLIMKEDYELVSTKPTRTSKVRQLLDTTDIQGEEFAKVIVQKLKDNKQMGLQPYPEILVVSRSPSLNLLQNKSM
TGF-beta receptor type-2, sequence (P37173 whole entry): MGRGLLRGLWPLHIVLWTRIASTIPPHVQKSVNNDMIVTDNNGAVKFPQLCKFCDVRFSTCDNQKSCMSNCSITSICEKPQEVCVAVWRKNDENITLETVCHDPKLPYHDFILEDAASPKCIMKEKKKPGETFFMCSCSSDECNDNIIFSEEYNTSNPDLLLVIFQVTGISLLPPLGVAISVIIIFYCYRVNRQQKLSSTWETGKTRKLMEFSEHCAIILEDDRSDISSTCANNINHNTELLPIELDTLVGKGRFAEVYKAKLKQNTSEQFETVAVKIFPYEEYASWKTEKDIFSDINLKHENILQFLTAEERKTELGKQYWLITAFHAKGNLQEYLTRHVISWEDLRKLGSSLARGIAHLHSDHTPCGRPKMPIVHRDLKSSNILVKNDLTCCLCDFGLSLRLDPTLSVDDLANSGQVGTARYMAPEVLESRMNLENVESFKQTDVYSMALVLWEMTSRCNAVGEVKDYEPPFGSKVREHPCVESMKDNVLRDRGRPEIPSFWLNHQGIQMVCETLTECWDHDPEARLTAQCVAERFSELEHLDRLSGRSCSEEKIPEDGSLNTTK
Activin receptor type-2B, sequence (Q13705 whole entry): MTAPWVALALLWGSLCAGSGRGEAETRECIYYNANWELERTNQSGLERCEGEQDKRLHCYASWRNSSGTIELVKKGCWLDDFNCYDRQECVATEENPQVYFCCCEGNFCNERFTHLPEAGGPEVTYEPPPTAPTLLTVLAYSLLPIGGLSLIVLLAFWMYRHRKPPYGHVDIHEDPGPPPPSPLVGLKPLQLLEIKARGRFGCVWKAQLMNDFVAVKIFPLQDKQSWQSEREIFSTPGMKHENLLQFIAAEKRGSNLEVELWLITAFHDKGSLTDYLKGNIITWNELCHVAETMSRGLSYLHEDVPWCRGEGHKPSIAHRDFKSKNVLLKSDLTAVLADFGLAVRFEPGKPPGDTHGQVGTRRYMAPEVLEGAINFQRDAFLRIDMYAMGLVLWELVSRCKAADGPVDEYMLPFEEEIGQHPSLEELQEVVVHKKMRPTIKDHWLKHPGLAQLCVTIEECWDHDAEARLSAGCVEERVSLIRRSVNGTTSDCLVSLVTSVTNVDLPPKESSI
Activin receptor type-2A, sequence (P27037 whole entry): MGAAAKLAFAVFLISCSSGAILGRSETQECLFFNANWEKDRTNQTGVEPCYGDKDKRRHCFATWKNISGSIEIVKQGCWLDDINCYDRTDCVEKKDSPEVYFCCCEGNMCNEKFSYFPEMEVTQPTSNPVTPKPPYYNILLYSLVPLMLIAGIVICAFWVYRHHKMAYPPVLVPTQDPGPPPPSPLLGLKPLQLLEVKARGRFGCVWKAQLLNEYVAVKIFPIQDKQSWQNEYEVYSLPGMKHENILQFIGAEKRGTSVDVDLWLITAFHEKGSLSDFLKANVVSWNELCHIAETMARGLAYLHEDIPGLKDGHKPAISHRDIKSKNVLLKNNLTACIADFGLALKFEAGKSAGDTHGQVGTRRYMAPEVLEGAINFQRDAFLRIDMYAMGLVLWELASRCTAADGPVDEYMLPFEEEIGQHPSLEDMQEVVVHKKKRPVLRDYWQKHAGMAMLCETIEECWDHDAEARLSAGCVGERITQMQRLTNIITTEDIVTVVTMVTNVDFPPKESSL

NS(=O)(=O)c1cccc(Nc2ncc(OC(F)F)c(N3CCN(c4ccccc4)C(=O)C3)n2)c1
Ki [1]: > 200 nM

COc1cnc(Nc2cccc(S(N)(=O)=O)c2)nc1N1CCN(c2ccccc2)CC1
Ki [1]: 40 nM | t1/2 [2]: 77 min | microsomal intrinsic clearance [3]: 18 µL/min/mg | inhibition (HUVEC [4]): Active | inhibition (HUVEC [5]): Active | inhibition (HEK293T [6]): Active | microsomal intrinsic clearance [7]: 120 µL/min/mg | inhibition (HEK293T [8]): Active | t1/2 [9]: 12 min | IC50 [10]: 8720 nM

COc1cnc(Nc2cccc(S(N)(=O)=O)c2)nc1N1CCN(c2ccccn2)CC1
half-life at 2 µM ([2]; liver microsomes): 43 min | microsomal intrinsic clearance at 2 µM [3, 13]: 32 µL/min/mg | microsomal intrinsic clearance at 2 µM [7, 13]: 159 µL/min/mg | half-life at 2 µM ([9]; liver microsomes): 9 min

COc1cnc(Nc2cccc(S(N)(=O)=O)c2)nc1N1CC2CCC1CN2c1ccccc1 (stereo not drawn)
Ki [1]: 310 nM

CNC(=O)[C@@H]1CC[C@@H](n2c(-c3ccc4cnccc4c3)nc3ccc(C(=O)NCc4ccccc4)cc32)C1
Ki [1]: 39 nM

NS(=O)(=O)c1cccc(Nc2ncc(C(F)(F)F)c(N3CCN(c4ccccc4)C(=O)C3)n2)c1
inhibition [11]: inactive

CNC(=O)[C@@H]1CC[C@@H](n2c(-c3cccc(Cl)c3)nc3ccc(C(=O)NCc4cccc(C(N)=O)c4)cc32)C1
Ki [1]: > 1000 nM

Cc1nnc2n1-c1ccc(Cl)cc1C(c1ccccc1)=NC2 [ALPRAZOLAM]
t1/2 [2]: 620 min | microsomal CLint at 2 µM [7, 13]: 5 µL/min/mg | t1/2 [9]: 258 min

COc1cnc(Nc2cccc(S(N)(=O)=O)c2)nc1N1CCN(c2ccccc2)CC1C (stereo not drawn)
Ki [1]: 88 nM | t1/2 [2]: 79 min | microsomal intrinsic clearance [3]: 18 µL/min/mg | microsomal intrinsic clearance [7]: 233 µL/min/mg | t1/2 [9]: 6 min

COc1cnc(Nc2cccc(S(N)(=O)=O)c2)nc1N1CCN(c2ccccc2)CC12CC2
Ki [1]: 220 nM

COc1cnc(Nc2cccc(S(N)(=O)=O)c2)nc1N1CCN(c2ccccc2)CC1C(F)(F)F (stereo not drawn)
Ki [1]: 430 nM

CC(C)Oc1cnc(Nc2cccc(S(N)(=O)=O)c2)nc1N1CCN(c2ccccc2)C(=O)C1
Ki [1]: > 200 nM

Cc1sc2c(c1C)C(c1ccc(Cl)cc1)=N[C@@H](CC(=O)OC(C)(C)C)c1nnc(C)n1-2
t1/2 [2]: 14 min

COc1cnc(Nc2cccc(S(N)(=O)=O)c2)nc1N1CC2CCC(C1)N2c1ccccc1
Ki [1]: 220 nM

COc1cnc(Nc2cccc(S(N)(=O)=O)c2)nc1N1CCN(c2ccccc2)C(C)C1 (stereo not drawn)
Ki [1]: 118 nM | t1/2 [2]: 60 min | microsomal intrinsic clearance [3]: 23 µL/min/mg | microsomal intrinsic clearance [7]: 220 µL/min/mg | t1/2 [9]: 6 min

COc1cnc(Nc2cccc(S(N)(=O)=O)c2)nc1N1CCNCC1
Ki [1]: 250 nM

COc1cnc(Nc2ccccc2)nc1N1CCN(c2ccccc2)CC1
inhibition [11]: inactive

CNC(=O)c1ccc2nc(-c3ccc4cnccc4c3)n([C@@H]3CC[C@@H](C(=O)NC)C3)c2c1
Ki [1]: > 1000 nM

COc1cnc(Nc2cccc(S(N)(=O)=O)c2)nc1N1CC2CC1CN2c1ccccc1 (stereo not drawn)
Ki [1]: 930 nM

CCOc1cnc(Nc2cccc(S(N)(=O)=O)c2)nc1N1CCN(c2ccccc2)C(=O)C1
Ki [1]: 5 nM | t1/2 [2]: 73 min | microsomal intrinsic clearance [3]: 19 µL/min/mg | microsomal intrinsic clearance [7]: 79 µL/min/mg | t1/2 [9]: 18 min

CNC(=O)[C@@H]1CC[C@@H](n2c(-c3cc(Cl)cc(Cl)c3)nc3ccc(C(=O)NCc4cccc(C(N)=O)c4)cc32)C1
Ki [1]: > 1000 nM

COc1cnc(Nc2cccc(S(N)(=O)=O)c2)nc1N1CC(F)(c2ccccc2)C1
Ki [1]: 18 nM | t1/2 [2]: 170 min | microsomal intrinsic clearance [3]: 8 µL/min/mg | microsomal intrinsic clearance [7]: 65 µL/min/mg | t1/2 [9]: 21 min

Cn1c(-c2ccc3cnccc3c2)nc2ccc(C(=O)NCc3cccc(C(N)=O)c3)cc21
Ki [1]: 22 nM | t1/2 [2]: 69 min | microsomal intrinsic clearance [3]: 20 µL/min/mg | microsomal intrinsic clearance [7]: 99 µL/min/mg | t1/2 [9]: 14 min | IC50 [10]: 29800 nM

NS(=O)(=O)c1cccc(Nc2ncc(F)c(N3CCN(c4ccccc4)C(=O)C3)n2)c1
Ki [1]: 236 nM

c1ccc2c(-c3cnn4cc(-c5ccc(N6CCNCC6)cc5)cnc34)ccnc2c1
IC50 (TGF-beta receptor type-2): 4.2 nM | IC50 [12]: 25 nM | IC50 (Activin receptor type-2B): 9.3 nM | inhibition (HUVEC [4]): Active | inhibition (HUVEC [5]): Active | IC50 (Activin receptor type-2A): 9.3 nM | inhibition (HEK293T [6]): Active | inhibition (HEK293T [8]): Active | IC50 [10]: 82 nM
